Laboratory results reported in paper PMC6402543 (Nature, 2018).
Converted amounts (≈) assume the structure as drawn. Like-named read-outs stand apart in the source and are kept apart here.

Tests used:
[1] = tested on: L. donovani amastigotes (LV9); conditions: uid; cited from earlier work
[2] = tested on: L. donovani promastigotes (LdBOB); assay: Cell cycle analysis; assay type: cell-based, Leishmania donovani; conditions: 5x EC50 for 8 h
Mouse pharmacokinetics = assay type: in vivo, Mouse (male, CD1); conditions: for F% based on AUC(0-inf): mouse
Rat pharmacokinetics = assay type: in vivo, Rat (male, SD)
Stability in microsomes [3] = assay type: in vitro ADME, rat (Sprague Dawley); conditions: Rat; 0.5 μM
How it was run: (§1)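 Liver microsomes of each stated species were incubated with test compound at 0.5 µM. Intrinsic clearance (Cli) is reported in mL/min/g tissue.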

[4] = Rat 7-day repeat dose oral toxicology; assay type: in vivo, rat (male Wistar Han); conditions: all doses tested
[5] = tested on: L. donovani axenic amastigotes; assay: Cidal axenic amastigote assay; assay type: cell-based; conditions: Leishmania donovani, read-out: Cidal axenic EC50
Stability in hepatocytes [6] = assay type: in vitro ADME, mouse (CD1); conditions: Mouse; 0.5 μM
How it was run: (§2)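 Test compound was incubated with hepatocytes of the stated species at 0.5 µM. The read-out is intrinsic clearance (Cli), expressed as mL/min/g tissue.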

Stability in hepatocytes [7] = assay type: in vitro ADME, rat (Sprague Dawley); conditions: Rat; 0.5 μM
How it was run: as §2

[8] = Non-GLP preclinical assessment of cardiovascular effects and genotoxicity
[9] = tested on: L. donovani axenic amastigotes; assay: Rate-of-kill of axenic amastigotes; assay type: cell-based, Leishmania donovani
Stability in hepatocytes [10] = assay type: in vitro ADME; conditions: Human; 0.5 μM
How it was run: as §2

[11] = tested on: L. donovani intramacrophage amastigotes (INMAC); assay: Intra macrophage drug sensitivity assay; assay type: cell-based, Leishmania donovani; conditions: 5 RES clone 1 vs WT intramacrophage amastigotes
[12] = tested on: L. donovani clinical isolates (LV9, SUKA 001, BHU1, DD8); assay type: cell-based, Leishmania donovani
Stability in microsomes [13] = assay type: in vitro ADME, dog (beagle); conditions: Dog; 0.5 μM
How it was run: as §1

Stability in hepatocytes [14] = assay type: in vitro ADME, dog (beagle); conditions: Dog; 0.5 μM
How it was run: as §2

[15] = tested on: L. donovani amastigotes (LV9); assay: In vivo efficacy, mouse model of VL; parameters: species or system Leishmania donovani; conditions: 25 mg/kg bid, 10 days, oral
How it was run: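 Each treatment arm used 5 mice. Regimens were dosed once daily (uid) or twice daily (bid) for 5 or 10 days, and bid dosing for 10 days was run over a dose range. Parasite burden was scored as Leishman Donovan Units: amastigotes per 500 nucleated cells multiplied by organ weight in g. Read-out was reduction in parasite load.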

THP-1 cells = assay: THP-1 host cell toxicity in the intra-macrophage assay; assay type: cell-based; conditions: Homo sapiens, THP-1, read-out: THP-1 EC50
[16] = tested on: L. donovani promastigotes (LdBOB); assay: Promastigote drug sensitivity assay; assay type: cell-based, Leishmania donovani; conditions: for EC50: Leishmania donovani
[17] = Solubility in simulated physiological media; assay type: physicochemical; conditions: fed simulated intestinal fluid (FeSSIF), pH 6.5
Stability in microsomes [18] = assay type: in vitro ADME, mouse (CD1); conditions: Mouse; 0.5 μM
How it was run: as §1

Stability in microsomes [19] = assay type: in vitro ADME; conditions: Human; 0.5 μM
How it was run: as §1

[20] = male, CD1, mouse, whole blood, iv, 1 mg/kg
[21] = male, CD1, mouse, whole blood, po, 10 mg/kg
[22] = male, CD1, mouse, whole blood, po, 100 mg/kg
[23] = male, CD1, mouse, whole blood, po, 300 mg/kg
[24] = male, Sprague Dawley, whole blood, iv, 1 mg/kg
[25] = male, Sprague Dawley, whole blood, po, 10 mg/kg
[26] = male, Sprague Dawley, whole blood, po, 100 mg/kg
[27] = male, Sprague Dawley, whole blood, po, 300 mg/kg

For `CCCCCCCCCCCCCCCCOP(=O)([O-])OCC[N+](C)(C)C` [miltefosine], which “ED90 in a mouse model” value [1] is on record?
Its value is 27 mg/kg.

Which results are given for `C[C@H]1CN(c2n[nH]c3nc(N[C@H]4CC[C@H](NS(=O)(=O)CCC(F)(F)F)CC4)ncc23)CCO1` [Compound 7]?
Effect on cell-cycle progression [2]: accumulation of cells in G1 and in G2/M and a decrease in the proportion of cells in S phase; AUC(0-inf) (Mouse pharmacokinetics; [20]): 104 ± 26 ng·h/mL; Vd (Mouse pharmacokinetics; [20]): 4 ± 0.5 L/kg; clearance (Mouse pharmacokinetics; [20]): 169 ± 50 mL/min/kg; half-life (Mouse pharmacokinetics; [20]): 0.3 ± 0.04 h; AUC(0-inf) (Mouse pharmacokinetics; [21]): 1460 ± 362 ng·h/mL; Cmax (Mouse pharmacokinetics; [21]): 561 ± 148 ng/mL; Tmax (Mouse pharmacokinetics; [21]): 2 h; AUC(0-inf) (Mouse pharmacokinetics; [22]): 39400 ± 23800 ng·h/mL; Cmax (Mouse pharmacokinetics; [22]): 8810 ± 1970 ng/mL; Tmax (Mouse pharmacokinetics; [22]): 3 h; AUC(0-inf) (Mouse pharmacokinetics; [23]): 66200 ng·h/mL; Cmax (Mouse pharmacokinetics; [23]): 11400 ± 4210 ng/mL; Tmax (Mouse pharmacokinetics; [23]): 5 h; F% based on AUC(0-inf) (Mouse pharmacokinetics; oral 10 mg/kg): >100%; F% based on AUC(0-inf) (Mouse pharmacokinetics; oral 100 mg/kg): >100%; F% based on AUC(0-inf) (Mouse pharmacokinetics; oral 300 mg/kg): >100%; AUC(0-inf) (Rat pharmacokinetics; [24]): 1510 ± 782 ng·h/mL; Vd (Rat pharmacokinetics; [24]): 0.4 ± 0.1 L/kg; clearance (Rat pharmacokinetics; [24]): 14 ± 9 mL/min/kg; half-life (Rat pharmacokinetics; [24]): 0.4 ± 0.2 h; AUC(0-inf) (Rat pharmacokinetics; [25]): 6480 ± 2490 ng·h/mL; Cmax (Rat pharmacokinetics; [25]): 1040 ± 261 ng/mL; Tmax (Rat pharmacokinetics; [25]): 2 h; AUC(0-inf) (Rat pharmacokinetics; [26]): 61200 ± 23600 ng·h/mL; Cmax (Rat pharmacokinetics; [26]): 8470 ± 3750 ng/mL; Tmax (Rat pharmacokinetics; [26]): 7.3 h; AUC(0-inf) (Rat pharmacokinetics; [27]): 136000 ± 24800 ng·h/mL; Cmax (Rat pharmacokinetics; [27]): 14800 ± 2680 ng/mL; Tmax (Rat pharmacokinetics; [27]): 7.3 h; F% based on AUC(0-inf) (Rat pharmacokinetics; oral 10 mg/kg): 46 ±18%; F% based on AUC(0-inf) (Rat pharmacokinetics; oral 100 mg/kg): 40 ± 15%; F% based on AUC(0-inf) (Rat pharmacokinetics; oral 300 mg/kg): 51 ± 22%; Microsomes Cli (Stability in microsomes [3]): <0.5 mL/min/g tissue; Adverse effects (clinical chemistry and histopathology) [4]: no significant adverse effects; EC50 [5]: 0.1 µM; Hepatocytes Cli (Stability in hepatocytes [6]): 0.84 mL/min/g tissue; Hepatocytes Cli (Stability in hepatocytes [7]): 0.77 mL/min/g tissue; Cardiovascular effects and genotoxicity [8]: did not reveal any issues that would prevent further development; Time at which compound was cytocidal ([9]; 0.2 μM): 96 h; Time at which compound was cytocidal ([9]; 1.8 μM): 48 h; Hepatocytes Cli (Stability in hepatocytes [10]): 0.5 mL/min/g tissue; Fold difference [11]: 5; Variation in potency against a panel of Leishmania clinical-derived lines [12]: less than 10 fold; Microsomes Cli (Stability in microsomes [13]): <0.4 mL/min/g tissue; Hepatocytes Cli (Stability in hepatocytes [14]): 0.31 mL/min/g tissue; Reduction in parasite load [15]: 99%; EC50 (THP-1 cells): > 50 µM; Fold ([16]; 4-resistant clone 1, fold resistance vs wild type): 20; Fold ([16]; 4-resistant clone 2, fold resistance vs wild type): 24; Fold ([16]; 4-resistant clone 3, fold resistance vs wild type): 48; Fold ([16]; 5-resistant clone 1, fold resistance vs wild type): 41; Fold ([16]; 5-resistant clone 2, fold resistance vs wild type): 35; Fold ([16]; 5-resistant clone 3, fold resistance vs wild type): 22; EC50 relative to WT ([16]; CRK12MUT and CYC9 co-overexpressing): ~ 6 fold; EC50 relative to WT ([16]; CRK12MUT overexpressing): ~ 3.4 fold; EC50 relative to WT ([16]; CRK12WT and CYC9 co-overexpressing): ~ 3 fold; EC50 ([16]; read-out: pEC50 (SD), 4-resistant clone 1 promastigotes (converted)): 1.58 µM; EC50 ([16]; read-out: pEC50 (SD), 4-resistant clone 2 promastigotes (converted)): 2 µM; EC50 ([16]; read-out: pEC50 (SD), 4-resistant clone 3 promastigotes (converted)): 3.98 µM; EC50 ([16]; read-out: pEC50 (SD), 5-resistant clone 1 promastigotes (converted)): 3.16 µM; EC50 ([16]; read-out: pEC50 (SD), 5-resistant clone 2 promastigotes (converted)): 3.16 µM; EC50 ([16]; read-out: pEC50 (SD), 5-resistant clone 3 promastigotes (converted)): 2 µM; EC50 ([16]; read-out: pEC50 (SD), Wild type (Age-matched) promastigotes (converted)): 0.0501 µM; EC50 ([16]; read-out: pEC50 (SD), Wild type (Start clone) promastigotes (converted)): 0.0794 µM; Fold ([16]; Wild type (Age-matched) promastigotes, fold vs wild type): 1; Fold ([16]; Wild type (Start clone) promastigotes, fold vs wild type): 1; solubility at 4 h [17]: 25 µg/mL (≈ 50.9 µM); Microsomes Cli (Stability in microsomes [18]): 0.52 mL/min/g tissue; Microsomes Cli (Stability in microsomes [19]): 0.71 mL/min/g tissue
